Measurements: ChEMBL document CHEMBL1806473, “Structure-based optimization of click-based histone deacetylase inhibitors” (Eur J Med Chem, 2011)

Legend:
OVCAR-4 [1] = test: Cytotoxicity against human OVCAR4 cells; type: cell-based
KM12 [2] = test: Cytotoxicity against human KM12 cells; type: cell-based
SR [3] = test: Antiproliferative activity against human SR cells by SRB assay; type: functional
Procedure, shortened: (§1)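 Cell growth was tested in the NIH in vitro disease-oriented human tumor cell line screen, which NCI ran for these compounds. Compounds were tested at five concentrations (100, 10, 1.0, 0.1 and 0.01 μM), and growth was read by SRB signal. GI50 is the drug concentration that reduces growth of treated cells to half that of control cells during drug incubation.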

HCT-116 = test: Cytotoxicity against human HCT116 cells; type: cell-based
Procedure, shortened: (§2)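 Tested in the NCI in vitro disease-oriented human tumour cell line screen, with screening performed by NCI. Growth was read by SRB signal over the drug incubation period at five concentrations: 100, 10, 1.0, 0.1 and 0.01 μM. GI50 is the concentration that reduces growth of treated cells to half that of control cells.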

NCI-H322M = test: Cytotoxicity against human NCI-H322M cells; type: cell-based
UACC-257 [4] = test: Antiproliferative activity against human UACC257 cells by SRB assay; type: functional; procedure, shortened: as §1
COLO 205 [5] = test: Cytotoxicity against human COLO205 cells; type: cell-based; procedure, shortened: as §2
Malme-3M [6] = test: Cytotoxicity against human MALME-3M cells; type: cell-based; procedure, shortened: as §2
SNB-75 = test: Antiproliferative activity against human SNB75 cells by SRB assay; type: functional; procedure, shortened: as §1
786-0 = test: Cytotoxicity against human 786-0 cells; type: cell-based
UO-31 [7] = test: Cytotoxicity against human UO31 cells; type: cell-based
Procedure, shortened: (§3)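 Screened by NCI in its in vitro disease-oriented human tumour cell line panel. Compounds tested at five concentrations (100, 10, 1.0, 0.1 and 0.01 μM). Growth read by sulforhodamine B (SRB) signal. GI50 is the concentration reducing growth of treated cells to half that of control cells during the drug incubation.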

UO-31 [8] = test: Antiproliferative activity against human UO31 cells by SRB assay; type: functional; procedure, shortened: as §1
SK-MEL-28 = test: Cytotoxicity against human SK-MEL-28 cells; type: cell-based
HL-60(TB) [9] = test: Cytotoxicity against human HL-60(TB) cells; type: cell-based
CCRF-CEM = test: Antiproliferative activity against human CCRF-CEM cells by SRB assay; type: functional
Procedure, shortened: (§4)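 Tested in the NCI in vitro human tumor cell line screen, run by the National Cancer Institute. Each compound was given at five concentrations (100, 10, 1.0, 0.1 and 0.01 μM). GI50 is the drug concentration that reduces growth of treated cells to half that of control cells during drug incubation, judged from the SRB signal.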

OVCAR-3 = test: Antiproliferative activity against human OVCAR3 cells by SRB assay; type: functional; procedure, shortened: as §4
UACC-62 = test: Antiproliferative activity against human UACC62 cells by SRB assay; type: functional; procedure, shortened: as §1
PC-3 [10] = test: Cytotoxicity against human PC3 cells; type: cell-based
RPMI-8226 [11] = test: Antiproliferative activity against human RPMI8226 cells by SRB assay; type: functional; procedure, shortened: as §4
SF-295 = test: Cytotoxicity against human SF295 cells; type: cell-based; procedure, shortened: as §2
HL-60(TB) [12] = test: Antiproliferative activity against human HL-60(TB) cells by SRB assay; type: functional; procedure, shortened: as §2
HCC 2998 [13] = test: Antiproliferative activity against human HCC2998 cells by SRB assay; type: functional; procedure, shortened: as §4
SF-539 = test: Cytotoxicity against human SF539 cells; type: cell-based; procedure, shortened: as §2
RPMI-8226 [14] = test: Cytotoxicity against human RPMI8226 cells; type: cell-based; procedure, shortened: as §2
KM12 [15] = test: Antiproliferative activity against human KM12 cells by SRB assay; type: functional; procedure, shortened: as §4
[16] = Cytotoxicity against human Hs 578T cells; type: cell-based
HT-29 = test: Antiproliferative activity against human HT-29 cells by SRB assay; type: functional; procedure, shortened: as §4
TK-10 [17] = test: Antiproliferative activity against human TK10 cells by SRB assay; type: functional; procedure, shortened: as §1
T47D = test: Antiproliferative activity against human T47D cells by SRB assay; type: functional; procedure, shortened: as §1
NCI-H522 = test: Antiproliferative activity against human NCI-H522 cells by SRB assay; type: functional; procedure, shortened: as §4
SK-OV-3 [18] = test: Antiproliferative activity against human SKOV3 cells by SRB assay; type: functional; procedure, shortened: as §4
UACC-257 [19] = test: Cytotoxicity against human UACC257 cells; type: cell-based; procedure, shortened: as §3
HCT-15 = test: Cytotoxicity against human HCT15 cells; type: cell-based; procedure, shortened: as §2
CAKI-1 = test: Cytotoxicity against human Caki1 cells; type: cell-based
OVCAR-4 [20] = test: Antiproliferative activity against human OVCAR4 cells by SRB assay; type: functional; procedure, shortened: as §4
M14 [21] = test: Antiproliferative activity against human M14 cells by SRB assay; type: functional; procedure, shortened: as §4
EKVX = test: Cytotoxicity against human EKVX cells; type: cell-based; procedure, shortened: as §2
TK-10 [22] = test: Cytotoxicity against human TK10 cells; type: cell-based; procedure, shortened: as §3
M14 [23] = test: Cytotoxicity against human M14 cells; type: cell-based
A498 = test: Antiproliferative activity against human A498 cells by SRB assay; type: functional; procedure, shortened: as §4
PC-3 [24] = test: Antiproliferative activity against human PC3 cells by SRB assay; type: functional; procedure, shortened: as §4
SR [25] = test: Cytotoxicity against human SR cells; type: cell-based; procedure, shortened: as §3
OVCAR-5 = test: Cytotoxicity against human OVCAR5 cells; type: cell-based; procedure, shortened: as §2
NCI-H460 = test: Antiproliferative activity against human NCI-H460 cells by SRB assay; type: functional; procedure, shortened: as §4
IGROV-1 = test: Antiproliferative activity against human IGROV1 cells by SRB assay; type: functional; procedure, shortened: as §4
MDA-MB-231 = test: Antiproliferative activity against human MDA-MB-231 cells by SRB assay; type: functional; procedure, shortened: as §4
LOX IMVI = test: Antiproliferative activity against human LOXIMVI cells by SRB assay; type: functional; procedure, shortened: as §4
COLO 205 [26] = test: Antiproliferative activity against human COLO205 cells by SRB assay; type: functional; procedure, shortened: as §4
SK-OV-3 [27] = test: Cytotoxicity against human SKOV3 cells; type: cell-based
SNB-19 = test: Antiproliferative activity against human SNB19 cells by SRB assay; type: functional; procedure, shortened: as §4
Malme-3M [28] = test: Antiproliferative activity against human MALME-3M cells by SRB assay; type: functional; procedure, shortened: as §4
MCF7 = test: Antiproliferative activity against human MCF7 cells by SRB assay; type: functional; procedure, shortened: as §4
HCC 2998 [29] = test: Cytotoxicity against human HCC2998 cells; type: cell-based; procedure, shortened: as §2
MOLT-4 = test: Cytotoxicity against human MOLT4 cells; type: cell-based
NCI/ADR-RES [30] = test: Cytotoxicity against human NCI/ADR-RES cells; type: cell-based; procedure, shortened: as §2
MDA-MB-468 = test: Cytotoxicity against human MDA-MB-468 cells; type: cell-based; procedure, shortened: as §2
NCI/ADR-RES [31] = test: Antiproliferative activity against human NCI/ADR-RES cells by SRB assay; type: functional; procedure, shortened: as §4

## CC(/C=C/c1ccccc1)n1cc(/C=C/C(=O)NO)nn1 (stereo not drawn)
OVCAR-4 [1]
  LC50: 18.3 µM
KM12 [2]
  LC50: 6.82 µM
SR [3]
  GI50: 385 nM
HCT-116
  LC50: 3.81 µM
NCI-H322M
  LC50: > 100 µM
UACC-257 [4]
  GI50: 1350 nM
COLO 205 [5]
  LC50: 5.2 µM
Malme-3M [6]
  LC50: 51.9 µM
SNB-75
  GI50: 924 nM
786-0
  LC50: 9.03 µM
UO-31 [7]
  LC50: 66.7 µM
UO-31 [8]
  GI50: 549 nM
SK-MEL-28
  LC50: 24.5 µM
HL-60(TB) [9]
  LC50: > 100 µM
CCRF-CEM
  GI50: 442 nM
OVCAR-3
  GI50: 1130 nM
UACC-62
  GI50: 524 nM
PC-3 [10]
  LC50: > 100 µM
RPMI-8226 [11]
  GI50: 407 nM
SF-295
  LC50: > 100 µM
HL-60(TB) [12]
  GI50: 269 nM
HCC 2998 [13]
  GI50: 927 nM
SF-539
  LC50: 4.61 µM
RPMI-8226 [14]
  LC50: > 100 µM
KM12 [15]
  GI50: 1290 nM
[16]
  LC50: > 100 µM
HT-29
  GI50: 325 nM
TK-10 [17]
  GI50: 582 nM
T47D
  GI50: 667 nM
NCI-H522
  GI50: 173 nM
SK-OV-3 [18]
  GI50: 1170 nM
UACC-257 [19]
  LC50: > 100 µM
HCT-15
  LC50: 42.8 µM
CAKI-1
  LC50: 34.7 µM
OVCAR-4 [20]
  GI50: 636 nM
M14 [21]
  GI50: 777 nM
EKVX
  LC50: > 100 µM
TK-10 [22]
  LC50: 31.9 µM
M14 [23]
  LC50: 9.08 µM
A498
  GI50: 472 nM
PC-3 [24]
  GI50: 890 nM
SR [25]
  LC50: > 100 µM
OVCAR-5
  LC50: > 100 µM
NCI-H460
  GI50: 612 nM
IGROV-1
  GI50: 564 nM
MDA-MB-231
  GI50: 1380 nM
LOX IMVI
  GI50: 438 nM
COLO 205 [26]
  GI50: 469 nM
SK-OV-3 [27]
  LC50: 21.8 µM
SNB-19
  GI50: 1870 nM
Malme-3M [28]
  GI50: 279 nM
MCF7
  GI50: 1160 nM
HCC 2998 [29]
  LC50: 6.91 µM
MOLT-4
  LC50: > 100 µM

## O=C(/C=C/c1ccc(CN(CCO)CCc2c[nH]c3ccccc23)cc1)NO [DACINOSTAT]
OVCAR-4 [1]
  LC50: > 100 µM
KM12 [2]
  LC50: 29.9 µM
SR [3]
  GI50: 2990 nM
HCT-116
  LC50: 51.2 µM
NCI-H322M
  LC50: > 100 µM
UACC-257 [4]
  GI50: 393 nM
COLO 205 [5]
  LC50: 50.4 µM
Malme-3M [6]
  LC50: 82 µM
SNB-75
  GI50: 318 nM
786-0
  LC50: 52.4 µM
UO-31 [7]
  LC50: 52.8 µM
UO-31 [8]
  GI50: 1120 nM
SK-MEL-28
  LC50: 31.9 µM
HL-60(TB) [9]
  LC50: > 100 µM
CCRF-CEM
  GI50: 251 nM
OVCAR-3
  GI50: 1110 nM
UACC-62
  GI50: 379 nM
NCI/ADR-RES [30]
  LC50: > 100 µM
PC-3 [10]
  LC50: 73.5 µM
RPMI-8226 [11]
  GI50: 523 nM
SF-295
  LC50: 6.91 µM
HL-60(TB) [12]
  GI50: 249 nM
SF-539
  LC50: 57.1 µM
RPMI-8226 [14]
  LC50: > 100 µM
KM12 [15]
  GI50: 1040 nM
[16]
  LC50: > 100 µM
HT-29
  GI50: 566 nM
TK-10 [17]
  GI50: 495 nM
T47D
  GI50: 444 nM
SK-OV-3 [18]
  GI50: 524 nM
UACC-257 [19]
  LC50: 44.8 µM
HCT-15
  LC50: 56.4 µM
CAKI-1
  LC50: 5.79 µM
OVCAR-4 [20]
  GI50: 3210 nM
MDA-MB-468
  LC50: 94.3 µM
M14 [21]
  GI50: 849 nM
EKVX
  LC50: > 100 µM
TK-10 [22]
  LC50: > 100 µM
M14 [23]
  LC50: 93.8 µM
A498
  GI50: 1110 nM
PC-3 [24]
  GI50: 1300 nM
SR [25]
  LC50: > 100 µM
OVCAR-5
  LC50: 38.9 µM
NCI-H460
  GI50: 700 nM
IGROV-1
  GI50: 187 nM
MDA-MB-231
  GI50: 1960 nM
LOX IMVI
  GI50: 1080 nM
COLO 205 [26]
  GI50: 1080 nM
SK-OV-3 [27]
  LC50: 28.5 µM
SNB-19
  GI50: 1530 nM
Malme-3M [28]
  GI50: 461 nM
MCF7
  GI50: 730 nM
NCI/ADR-RES [31]
  GI50: 180 nM
MOLT-4
  LC50: 86.9 µM
